Data published in ChEMBL document CHEMBL4007505 (J Med Chem, 2017).
Active and inactive are the calls of the source.

Tests used:
[1] = biological target: T1, Adenosine receptor A3 (Homo sapiens, UniProt P0DMS8); assay: Displacement of [125I]N6-(4-amino-3-iodobenzyl)adenosine-5'-N-methyluronamide from human A3AR expressed in HEK293T cells pre-incubated for 10 mins before radioligand addition and measured 90 mins after radioligand addition by micro beta scintillation counting analysis relative to control; type: cell-based, HEK-293T
T1 sequence (P0DMS8 whole entry): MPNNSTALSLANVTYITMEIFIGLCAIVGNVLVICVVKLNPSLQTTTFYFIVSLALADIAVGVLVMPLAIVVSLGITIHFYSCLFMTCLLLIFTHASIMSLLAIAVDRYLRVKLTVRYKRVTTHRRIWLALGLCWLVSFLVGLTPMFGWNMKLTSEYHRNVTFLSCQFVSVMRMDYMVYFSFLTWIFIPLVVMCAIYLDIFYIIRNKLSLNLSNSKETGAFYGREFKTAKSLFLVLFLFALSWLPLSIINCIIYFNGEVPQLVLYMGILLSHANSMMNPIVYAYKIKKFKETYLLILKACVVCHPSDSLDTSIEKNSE

[2] = biological target: Sigma intracellular receptor 2 (Rattus norvegicus, UniProt Q5U3Y7); assay: Displacement of [3H]DTG from rat sigma 2 receptor
Sigma intracellular receptor 2, sequence (Q5U3Y7 whole entry): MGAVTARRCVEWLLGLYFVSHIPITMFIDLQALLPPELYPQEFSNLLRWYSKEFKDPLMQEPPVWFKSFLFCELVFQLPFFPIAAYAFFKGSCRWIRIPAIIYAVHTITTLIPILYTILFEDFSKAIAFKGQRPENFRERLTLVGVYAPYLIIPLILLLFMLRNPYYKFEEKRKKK

[3] = biological target: T2, Sodium-dependent dopamine transporter (Homo sapiens, UniProt Q01959); assay: Enhancing of [3H]WIN35,428 binding to recombinant human DAT expressed in HEK293 cell membranes at 10 uM pre-incubated for 10 mins before radioligand addition and measured 90 mins after radioligand addition by micro beta scintillation counting analysis relative to control
T2 sequence (Q01959 whole entry): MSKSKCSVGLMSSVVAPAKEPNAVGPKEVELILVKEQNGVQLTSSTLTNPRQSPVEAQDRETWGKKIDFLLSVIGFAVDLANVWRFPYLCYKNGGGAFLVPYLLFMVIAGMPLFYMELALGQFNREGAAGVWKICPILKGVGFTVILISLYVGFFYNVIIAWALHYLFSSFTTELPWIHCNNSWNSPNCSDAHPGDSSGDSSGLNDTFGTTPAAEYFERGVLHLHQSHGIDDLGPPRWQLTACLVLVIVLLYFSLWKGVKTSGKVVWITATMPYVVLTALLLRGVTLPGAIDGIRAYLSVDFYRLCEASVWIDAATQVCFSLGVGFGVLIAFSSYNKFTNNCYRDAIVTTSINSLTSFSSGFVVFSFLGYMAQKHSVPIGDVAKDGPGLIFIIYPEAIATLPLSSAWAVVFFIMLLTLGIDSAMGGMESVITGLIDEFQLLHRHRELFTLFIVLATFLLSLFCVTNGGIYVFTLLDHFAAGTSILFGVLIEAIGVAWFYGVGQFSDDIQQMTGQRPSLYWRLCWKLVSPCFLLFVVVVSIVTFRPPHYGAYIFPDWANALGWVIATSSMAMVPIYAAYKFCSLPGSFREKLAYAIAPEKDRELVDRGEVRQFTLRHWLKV

[4] = biological target: T3, Adenosine receptor A3 (Mus musculus) (UniProt Q61618); assay: Displacement of [125I]N6-(4-amino-3-iodobenzyl)adenosine-5'-N-methyluronamide from mouse A3AR expressed in HEK293T cells at 10 uM pre-incubated for 10 mins before radioligand addition and measured 90 mins after radioligand addition by micro beta scintillation counting analysis relative to control; type: cell-based
T3 sequence (whole entry): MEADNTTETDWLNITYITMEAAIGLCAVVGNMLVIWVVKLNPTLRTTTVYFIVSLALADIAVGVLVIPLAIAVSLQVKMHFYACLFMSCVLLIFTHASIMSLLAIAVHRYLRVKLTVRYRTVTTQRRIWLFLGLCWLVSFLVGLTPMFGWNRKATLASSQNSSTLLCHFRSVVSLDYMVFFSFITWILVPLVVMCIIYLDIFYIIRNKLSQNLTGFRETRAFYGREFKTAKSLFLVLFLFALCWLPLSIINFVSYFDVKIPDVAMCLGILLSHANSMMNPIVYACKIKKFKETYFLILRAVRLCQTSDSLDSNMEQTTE

[5] = biological target: Alpha-2A adrenergic receptor (Homo sapiens, UniProt P08913); assay: Displacement of [3H]Rauwolscine from human adrenergic alpha2A receptor
Alpha-2A adrenergic receptor, sequence (P08913 whole entry): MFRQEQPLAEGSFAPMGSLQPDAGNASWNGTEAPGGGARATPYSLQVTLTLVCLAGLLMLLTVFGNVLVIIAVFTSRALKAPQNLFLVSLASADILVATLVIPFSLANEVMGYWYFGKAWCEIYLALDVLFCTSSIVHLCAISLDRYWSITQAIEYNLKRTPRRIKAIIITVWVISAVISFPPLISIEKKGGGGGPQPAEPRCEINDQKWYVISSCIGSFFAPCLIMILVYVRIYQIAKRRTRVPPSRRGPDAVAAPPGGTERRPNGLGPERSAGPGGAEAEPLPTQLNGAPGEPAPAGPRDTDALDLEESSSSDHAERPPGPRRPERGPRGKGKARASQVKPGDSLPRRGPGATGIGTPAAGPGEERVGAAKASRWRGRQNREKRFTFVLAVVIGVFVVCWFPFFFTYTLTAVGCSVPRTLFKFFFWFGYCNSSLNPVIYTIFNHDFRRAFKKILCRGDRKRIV

[6] = biological target: T4, Alpha-1D adrenergic receptor (Homo sapiens, UniProt P25100); assay: Displacement of [3H]Prazosin from human adrenergic alpha1D receptor
T4 sequence (P25100 whole entry): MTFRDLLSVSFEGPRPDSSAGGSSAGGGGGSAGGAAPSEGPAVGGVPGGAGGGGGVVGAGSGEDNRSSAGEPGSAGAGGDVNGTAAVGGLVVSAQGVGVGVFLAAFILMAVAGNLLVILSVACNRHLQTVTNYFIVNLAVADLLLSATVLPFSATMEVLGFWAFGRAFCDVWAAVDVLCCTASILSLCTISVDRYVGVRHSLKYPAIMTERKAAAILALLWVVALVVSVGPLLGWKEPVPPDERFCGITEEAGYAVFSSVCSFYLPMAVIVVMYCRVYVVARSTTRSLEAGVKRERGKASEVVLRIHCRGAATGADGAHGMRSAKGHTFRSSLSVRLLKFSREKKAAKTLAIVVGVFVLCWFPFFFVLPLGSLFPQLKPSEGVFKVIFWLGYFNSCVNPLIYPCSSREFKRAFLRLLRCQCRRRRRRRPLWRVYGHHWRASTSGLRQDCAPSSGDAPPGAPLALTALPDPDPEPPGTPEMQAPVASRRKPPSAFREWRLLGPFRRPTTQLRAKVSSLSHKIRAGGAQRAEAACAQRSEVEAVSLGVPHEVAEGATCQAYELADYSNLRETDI

[7] = biological target: T5, Alpha-1B adrenergic receptor (Homo sapiens, UniProt P35368); assay: Displacement of [3H]Prazosin from human adrenergic alpha1B receptor
T5 sequence (P35368 whole entry): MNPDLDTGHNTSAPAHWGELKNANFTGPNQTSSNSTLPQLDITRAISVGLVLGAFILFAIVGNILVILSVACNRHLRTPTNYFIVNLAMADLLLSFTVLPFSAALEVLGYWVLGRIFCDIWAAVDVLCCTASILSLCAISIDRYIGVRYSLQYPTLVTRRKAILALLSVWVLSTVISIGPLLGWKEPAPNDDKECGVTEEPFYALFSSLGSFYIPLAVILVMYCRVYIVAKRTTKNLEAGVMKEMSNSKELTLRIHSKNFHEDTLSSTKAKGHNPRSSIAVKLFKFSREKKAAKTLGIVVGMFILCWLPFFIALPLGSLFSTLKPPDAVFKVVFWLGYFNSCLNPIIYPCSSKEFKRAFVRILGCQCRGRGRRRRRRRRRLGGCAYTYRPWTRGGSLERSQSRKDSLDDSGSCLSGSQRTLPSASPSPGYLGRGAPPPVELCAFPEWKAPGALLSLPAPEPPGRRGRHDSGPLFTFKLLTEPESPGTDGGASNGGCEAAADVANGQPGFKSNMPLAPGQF

[8] = biological target: T6, Alpha-2C adrenergic receptor (Homo sapiens, UniProt P18825); assay: Displacement of [3H]Rauwolscine from human adrenergic alpha2C receptor
T6 sequence (P18825 whole entry): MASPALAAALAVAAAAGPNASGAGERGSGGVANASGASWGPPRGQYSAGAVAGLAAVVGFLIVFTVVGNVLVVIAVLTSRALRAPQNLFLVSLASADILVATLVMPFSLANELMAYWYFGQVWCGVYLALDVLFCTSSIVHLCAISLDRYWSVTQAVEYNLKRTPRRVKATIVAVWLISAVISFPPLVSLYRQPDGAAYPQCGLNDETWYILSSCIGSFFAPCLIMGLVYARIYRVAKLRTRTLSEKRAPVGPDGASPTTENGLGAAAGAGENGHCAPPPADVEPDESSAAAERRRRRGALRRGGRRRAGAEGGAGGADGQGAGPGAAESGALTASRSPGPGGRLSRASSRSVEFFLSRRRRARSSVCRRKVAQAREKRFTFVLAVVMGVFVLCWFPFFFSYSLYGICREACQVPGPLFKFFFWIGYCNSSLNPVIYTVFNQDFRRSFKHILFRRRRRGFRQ

[9] = biological target: T2, Sodium-dependent dopamine transporter; assay: Inhibition of [3H]WIN35,428 binding to recombinant human DAT expressed in HEK293 cell membranes at 10 uM pre-incubated for 10 mins before radioligand addition and measured 90 mins after radioligand addition by micro beta scintillation counting analysis relative to control
[10] = tested on: Mus musculus; assay: Antiallodynic activity in mouse chronic constriction injury model of neuropathic pain assessed as time duration of action for increasing in paw withdrawal threshold at 3 umol/kg, po administered on day 7 post injury; type: functional
[11] = biological target: T7, Alpha-1A adrenergic receptor (Homo sapiens, UniProt P35348); assay: Displacement of [3H]Prazosin from human adrenergic alpha1A receptor
T7 sequence (P35348 whole entry): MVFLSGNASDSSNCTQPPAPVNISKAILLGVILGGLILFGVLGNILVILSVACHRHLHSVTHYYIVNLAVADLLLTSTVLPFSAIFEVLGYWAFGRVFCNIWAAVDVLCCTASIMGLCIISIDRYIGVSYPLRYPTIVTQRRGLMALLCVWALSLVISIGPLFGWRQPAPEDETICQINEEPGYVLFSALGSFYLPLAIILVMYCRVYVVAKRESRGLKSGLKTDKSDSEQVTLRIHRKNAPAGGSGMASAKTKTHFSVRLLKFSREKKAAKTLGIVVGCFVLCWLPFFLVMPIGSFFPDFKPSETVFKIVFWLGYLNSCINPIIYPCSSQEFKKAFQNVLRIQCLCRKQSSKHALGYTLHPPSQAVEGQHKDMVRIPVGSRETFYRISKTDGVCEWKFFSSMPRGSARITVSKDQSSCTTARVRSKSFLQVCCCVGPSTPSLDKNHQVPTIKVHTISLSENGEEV

[12] = biological target: T8, Sodium-dependent noradrenaline transporter (Homo sapiens, UniProt P23975); assay: Inhibition of [3H]mazindol binding to recombinant human NET expressed in HEK293 cell membranes preincubated for 10 mins followed by radioligand addition measured after 90 mins by micro beta scintillation counting analysis
T8 sequence (P23975 whole entry): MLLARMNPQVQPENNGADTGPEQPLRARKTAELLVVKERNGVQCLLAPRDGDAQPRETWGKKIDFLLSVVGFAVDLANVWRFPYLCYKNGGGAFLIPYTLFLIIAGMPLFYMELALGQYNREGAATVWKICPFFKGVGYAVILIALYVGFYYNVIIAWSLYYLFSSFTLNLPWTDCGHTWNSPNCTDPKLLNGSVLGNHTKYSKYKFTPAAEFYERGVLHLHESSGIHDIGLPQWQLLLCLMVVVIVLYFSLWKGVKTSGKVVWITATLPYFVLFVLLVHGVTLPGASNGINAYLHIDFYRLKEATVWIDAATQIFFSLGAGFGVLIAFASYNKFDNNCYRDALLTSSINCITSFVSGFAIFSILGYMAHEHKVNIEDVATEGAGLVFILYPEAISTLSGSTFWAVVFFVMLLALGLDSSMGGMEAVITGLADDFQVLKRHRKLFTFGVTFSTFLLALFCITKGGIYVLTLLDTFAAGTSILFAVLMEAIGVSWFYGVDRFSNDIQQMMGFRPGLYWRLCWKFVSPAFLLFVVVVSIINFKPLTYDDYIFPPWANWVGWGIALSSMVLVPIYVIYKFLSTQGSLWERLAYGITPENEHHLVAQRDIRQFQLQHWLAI

[13] = biological target: T8, Sodium-dependent noradrenaline transporter; assay: Enhancing of [125I]RTI-55 binding to recombinant human NET expressed in HEK293 cell membranes preincubated for 10 mins followed by radioligand addition measured after 90 mins by micro beta scintillation counting analysis; details: hek293
[14] = biological target: T2, Sodium-dependent dopamine transporter; assay: Enhancing of [3H]mazindol binding to recombinant human DAT expressed in HEK293 cell membranes preincubated for 10 mins followed by radioligand addition measured after 90 mins by micro beta scintillation counting analysis; details: hek293
In short: (§1)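 Membranes of HEK-293 cells stably expressing hDAT, hNET or hSERT. […] Compound preincubated 10 min at room temperature, then [125I]23 (40-80 pM final) or [3H]26 (1-3 nM for DAT and NET, 10-13 nM for SERT) added. Incubated 90 min at room temperature in the dark, then filtered. EC50 or Ki; mean ± SEM.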

[15] = biological target: T2, Sodium-dependent dopamine transporter; assay: Enhancing of [125I]RTI-55 binding to recombinant human DAT expressed in HEK293 cell membranes preincubated for 10 mins followed by radioligand addition measured after 90 mins by micro beta scintillation counting analysis; details: hek293; in short: as §1
[16] = biological target: T8, Sodium-dependent noradrenaline transporter; assay: Enhancing of [3H]mazindol binding to recombinant human NET expressed in HEK293 cell membranes preincubated for 10 mins followed by radioligand addition measured after 90 mins by micro beta scintillation counting analysis
[17] = biological target: T8, Sodium-dependent noradrenaline transporter; assay: Inhibition of [125I]RTI-55 binding to recombinant human NET expressed in HEK293 cell membranes preincubated for 10 mins followed by radioligand addition measured after 90 mins by micro beta scintillation counting analysis
[18] = biological target: T8, Sodium-dependent noradrenaline transporter; assay: Inhibition of recombinant human NET expressed in HEK293 […] assessed as reduction in [3H]-norepinephrine uptake incubated for 22 mins by micro beta scintillation counting analysis
[19] = biological target: Sodium-dependent serotonin transporter (Homo sapiens, UniProt P31645); assay: Enhancing of [125I]RTI-55 binding to recombinant human SERT expressed in HEK293 cell membranes preincubated for 10 mins followed by radioligand addition measured after 90 mins by micro beta scintillation counting analysis; details: hek293
Sodium-dependent serotonin transporter, sequence (P31645 whole entry): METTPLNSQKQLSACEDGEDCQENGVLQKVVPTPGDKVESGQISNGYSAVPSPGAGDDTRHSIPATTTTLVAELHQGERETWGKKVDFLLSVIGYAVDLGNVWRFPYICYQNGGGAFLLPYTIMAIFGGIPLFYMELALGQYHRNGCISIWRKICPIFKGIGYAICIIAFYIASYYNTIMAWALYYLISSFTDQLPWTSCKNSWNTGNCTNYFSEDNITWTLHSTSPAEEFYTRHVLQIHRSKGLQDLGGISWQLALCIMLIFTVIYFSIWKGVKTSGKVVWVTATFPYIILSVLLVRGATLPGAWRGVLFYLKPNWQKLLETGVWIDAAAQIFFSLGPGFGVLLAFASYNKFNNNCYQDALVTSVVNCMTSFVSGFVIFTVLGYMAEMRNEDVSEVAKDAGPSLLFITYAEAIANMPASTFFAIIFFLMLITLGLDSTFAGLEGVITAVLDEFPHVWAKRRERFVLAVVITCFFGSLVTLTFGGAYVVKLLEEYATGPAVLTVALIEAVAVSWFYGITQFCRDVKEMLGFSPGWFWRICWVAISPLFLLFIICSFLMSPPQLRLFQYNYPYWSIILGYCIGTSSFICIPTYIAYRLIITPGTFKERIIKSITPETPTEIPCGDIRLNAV

[20] = biological target: T8, Sodium-dependent noradrenaline transporter; assay: Inhibition of [3H]nisoxetine binding to recombinant human NET expressed in HEK293 cell membranes preincubated for 10 mins followed by radioligand addition measured after 90 mins by micro beta scintillation counting analysis
[21] = biological target: T2, Sodium-dependent dopamine transporter; assay: Enhancing of [3H]WIN35,428 binding to recombinant human DAT expressed in HEK293 cell membranes pre-incubated for 10 mins before radioligand addition and measured 90 mins after radioligand addition by micro beta scintillation counting analysis relative to control
[22] = biological target: Alpha-2B adrenergic receptor (Homo sapiens, UniProt P18089); assay: Displacement of [3H]Rauwolscine from human adrenergic alpha2B receptor
Alpha-2B adrenergic receptor, sequence (P18089 whole entry): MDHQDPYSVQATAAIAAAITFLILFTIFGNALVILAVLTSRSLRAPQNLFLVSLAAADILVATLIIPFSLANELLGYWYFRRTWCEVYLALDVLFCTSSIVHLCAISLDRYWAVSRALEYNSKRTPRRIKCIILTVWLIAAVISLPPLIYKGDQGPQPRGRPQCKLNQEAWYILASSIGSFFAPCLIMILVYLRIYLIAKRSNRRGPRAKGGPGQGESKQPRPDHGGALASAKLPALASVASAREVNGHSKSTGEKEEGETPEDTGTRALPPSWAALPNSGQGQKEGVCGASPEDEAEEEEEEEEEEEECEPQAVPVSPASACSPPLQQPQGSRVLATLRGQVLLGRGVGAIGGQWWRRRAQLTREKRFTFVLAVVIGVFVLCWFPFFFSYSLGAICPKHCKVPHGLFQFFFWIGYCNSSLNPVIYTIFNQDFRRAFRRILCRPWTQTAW

[23] = biological target: T9, Adenosine receptor A3 (Mus musculus, UniProt Q61618); assay: Displacement of [125I]N6-(4-amino-3-iodobenzyl)adenosine-5'-N-methyluronamide from mouse A3AR expressed in HEK293T cells pre-incubated for 10 mins before radioligand addition and measured 90 mins after radioligand addition by micro beta scintillation counting analysis relative to control; type: cell-based
T9 sequence (Q61618 whole entry): T3 sequence (whole entry)

[24] = biological target: T10, Sodium-dependent dopamine transporter (Mus musculus, UniProt Q61327); assay: Inhibition of [125I]RTI-55 binding to mouse DAT expressed in HEK293 cells preincubated for 10 mins followed by radioligand addition measured after 90 mins by micro beta scintillation counting analysis; type: cell-based
T10 sequence (Q61327 whole entry): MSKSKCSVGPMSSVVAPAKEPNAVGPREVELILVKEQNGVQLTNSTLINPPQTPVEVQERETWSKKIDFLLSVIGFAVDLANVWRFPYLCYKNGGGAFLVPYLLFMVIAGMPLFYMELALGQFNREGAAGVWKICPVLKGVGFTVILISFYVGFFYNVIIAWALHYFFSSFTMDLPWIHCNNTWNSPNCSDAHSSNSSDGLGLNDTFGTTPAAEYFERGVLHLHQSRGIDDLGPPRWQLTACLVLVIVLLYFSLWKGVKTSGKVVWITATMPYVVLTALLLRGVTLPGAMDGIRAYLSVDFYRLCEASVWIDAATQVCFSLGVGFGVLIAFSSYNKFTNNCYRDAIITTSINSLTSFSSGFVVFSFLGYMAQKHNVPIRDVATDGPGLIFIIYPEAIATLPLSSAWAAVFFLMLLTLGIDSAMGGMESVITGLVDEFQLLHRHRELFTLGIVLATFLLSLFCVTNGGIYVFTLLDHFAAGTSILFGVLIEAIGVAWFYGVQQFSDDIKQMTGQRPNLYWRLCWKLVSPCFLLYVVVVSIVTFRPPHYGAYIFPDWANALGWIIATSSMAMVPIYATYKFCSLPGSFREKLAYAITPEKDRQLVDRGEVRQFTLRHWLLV

[25] = biological target: T10, Sodium-dependent dopamine transporter; assay: Inhibition of mouse DAT expressed in HEK293 cells assessed as reduction in [3H]-DA uptake; type: cell-based
[26] = biological target: T2, Sodium-dependent dopamine transporter; assay: Inhibition of [3H]mazindol binding to recombinant human DAT expressed in HEK293 cell membranes preincubated for 10 mins followed by radioligand addition measured after 90 mins by micro beta scintillation counting analysis

Compound | Ki [1] [nM] | Activity [3] | Ki [5] [nM] | Ki [6] [nM] | Ki [7] [nM] | Ki [8] [nM] | inhibition [9] | Time [10] [h] | Ki [11] [nM] | EC50 [14] | EC50 [15] | EC50 [16] | EC50 [19] | other results
CNc1nc(C#Cc2ccc(Cl)s2)nc2c1ncn2[C@H]1[C@H](O)[C@H](O)[C@]2(C(=O)OCCc3ccccc3)C[C@H]12 | 262 | inactive | – | – | – | – | – | – | – | – | – | – | – | Ki [2]: 5900 nM; inhibition [4]: 3%
CNC(=O)[C@H]1O[C@@H](n2cnc3c(NC)nc(C#Cc4ccc(Cl)s4)nc32)[C@H](O)[C@@H]1O | – | 321% | 5000 to 10000 | > 10000 | > 10000 | > 10000 | inactive | >6 | > 10000 | – | – | – | – | –
OC1(c2ccc(Cl)cc2)c2ccccc2C2=NCCN21 (racemic) [MAZINDOL] | – | – | – | – | – | – | – | – | – | Not Active | Not Active | Not Active | Not Active | Ki [12]: 13.5 nM; EC50 [13]: Not Active; Ki [17]: 11.3 nM; IC50 [18]: 0.92 nM
CCCNc1nc(C#Cc2ccc(Cl)s2)nc2c1ncn2[C@@H]1O[C@H](C(=O)NC)[C@@H](O)[C@H]1O | 6.25 | 84% | 5000 to 10000 | > 10000 | > 10000 | > 10000 | inactive | >6 | > 10000 | – | – | – | – | Ki [20]: 3100 nM; EC50 [21]: > 1000 nM; Ki [22]: 5000 to 10000 nM; Ki [23]: 597 nM
COC(=O)[C@H]1[C@@H](OC(=O)c2ccccc2)C[C@@H]2CC[C@H]1N2C [COCAINE] | – | – | – | – | – | – | – | – | – | Not Active | Not Active | – | Not Active | Ki [24]: 850 nM; IC50 [25]: 200 nM
COC(=O)[C@H]1[C@@H](c2ccc([125I])cc2)CC2CC[C@H]1N2C | – | – | – | – | – | – | – | – | – | Not Active | – | Not Active | – | Ki [26]: 11 nM
